Data: publication PMC5018460 (Bioorganic & medicinal chemistry letters, 2016)

Key:
[1] = biological target: HIV-1 IN (WT) (Human immunodeficiency virus type 1 group M subtype B, UniProt P12497); assay: biochemical
[2] = biological target: A128T mutant HIV-1 IN (Human immunodeficiency virus type 1 group M subtype B, UniProt P12497, A1275T); assay: HTRF-based aberrant IN multimerization assay, A128T mutant IN; format: biochemical
[3] = biological target: HIV-1 integrase (IN) (Human immunodeficiency virus type 1 group M subtype B, UniProt P12497); assay: HTRF-based LEDGF/p75-dependent integration assay; format: biochemical; settings: for activity in the LEDGF/p75-dependent integration assay: at concentrations up to 100 μM
Summary of the method: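 Homogeneous time-resolved fluorescence read-out of integration in the presence of LEDGF/p75. Reactions run in neutral buffer, so carboxylic acid test compounds are present as the carboxylate anion. The format is said to detect integrase inhibitors acting by different mechanisms.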

Row | Compound | IC50 [1] [µM] | IC50 [2] [µM] | IC50 [3] [µM] | activity in the LEDGF/p75-dependent integration assay [3]
1 | Cn1c(C(OC(C)(C)C)C(=O)O)c(-c2ccc3c(c2)CCCO3)c2ccccc21 (stereo not drawn) [Compound 5c] | 16.1 ± 2 | 16 ± 1.4 |  | 
2 | Cn1c(CC(OC(C)(C)C)C(=O)O)c(-c2ccccc2)c2ccccc21 (stereo not drawn) [Compound 10] |  |  | > 100 | failed to show any activity
3 | COc1ccc(-n2c(C(OC(C)(C)C)C(=O)O)c(C)c3ccccc32)cc1 (stereo not drawn) [Compound 15] |  |  | > 100 | failed to show any activity
